Laboratory results: ChEMBL document CHEMBL4196163, “In Silico Identification of Piperidinyl-amine Derivatives as Novel Dual Binders of Oncogene c-myc/c-Kit G-quadruplexes” (ACS Med Chem Lett, 2018)
Calls of active or inactive are those of the source. The calls are words filed in the database; no cut-off is given here.

Columns and labels:
dsDNA = assay: Binding affinity to double stranded DNA (unknown origin) assessed as change in melting temperature at 20 uM by fluorescence assay; format: nucleic-acid assay
Quadruplex DNA [1] = assay: Binding affinity to 5'-Dabcyl/3'-FM labeled c-Kit G-quadruplex DNA (unknown origin) assessed as change in melting temperature at 20 uM by fluorescence assay; format: nucleic-acid assay
Outline: (§1)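 Fluorescence melting of end-labelled oligonucleotides matching the c-myc and c-Kit G4 sequences used in the virtual screen. Melting profiles were recorded with and without increasing ligand concentrations.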

Quadruplex DNA [2] = assay: Binding affinity to 5'-Dabcyl/3'-FM labeled c-myc G-quadruplex DNA (unknown origin) assessed as change in melting temperature at 20 uM by fluorescence assay; format: nucleic-acid assay; outline: as §1
Quadruplex DNA [3] = assay: Stabilization of c-Kit G-quadruplex DNA (unknown origin) by circular dichroism method; format: nucleic-acid assay
Quadruplex DNA [4] = assay: Stabilization of c-myc G-quadruplex DNA (unknown origin) by circular dichroism method; format: nucleic-acid assay
Quadruplex DNA [5] = assay: Stabilization of 5'-biotinylated c-Kit G-quadruplex DNA (unknown origin) by surface plasmon resonance assay; format: nucleic-acid assay
HGC-27 = assay: Cytotoxicity against human HGC27 cells assessed as reduction in cell viability after 72 hrs by Alamar blue assay; format: functional, cell-based; conditions: for IC50: HGC-27, 72 h
Outline: (§2)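 Cells were exposed to the compound for 72 h, and viability was read by Alamar Blue. IC50 values were taken from dose-response curves, with linear regression coefficients (R2) reported.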

[6] = (§3) Cytotoxicity against human HMC-1.2 cells assessed as reduction in cell viability after 72 hrs by Alamar blue assay; format: functional, cell-based; outline: as §2
Homo sapiens = species: Homo sapiens; assay: as §3; format: functional, cell-based; outline: as §2

Compound	Activity (dsDNA)	ΔTm (Quadruplex DNA [1]) [°C]	ΔTm (Quadruplex DNA [2]) [°C]	Kd (Quadruplex DNA [3]) [nM]	Activity (Quadruplex DNA [4])	Activity (Quadruplex DNA [5])	Activity (Quadruplex DNA [3])	ΔTm (dsDNA) [°C]	Activity (HGC-27)	IC50 (HGC-27) [nM]	IC50 [6] [nM]	Activity (Homo sapiens)
CCOc1cc(CNCC2CCNCC2)ccc1OCc1ccc(Cl)cc1	inactive	3.2	5.4	18000	Active	Dose-dependent effect	–	–	Dose-dependent effect	2370	2560	Dose-dependent effect
CC(C)CC(N)C(=O)NC1CCN(C(=O)Cn2ccc3ccncc32)CC1 (stereo not drawn)	inactive	0.3	0.1	–	–	–	–	–	–	–	–	–
Cc1cc(-c2ccc(CNCC3CCNCC3)o2)ccc1Br	–	3	2	–	Active	–	Active	1.5	Dose-dependent effect	2550	2560	Dose-dependent effect

The next lines start with results.

Activity (dsDNA)	ΔTm (Quadruplex DNA [1]) [°C]	ΔTm (Quadruplex DNA [2]) [°C]	Kd (Quadruplex DNA [3]) [nM]	Activity (Quadruplex DNA [4])	Activity (Quadruplex DNA [5])	Activity (Quadruplex DNA [3])	ΔTm (dsDNA) [°C]	Compound	Activity (HGC-27)	IC50 (HGC-27) [nM]	IC50 [6] [nM]	Activity (Homo sapiens)
inactive	2.3	1.3	–	Active	Dose-dependent effect	Active	–	Cc1ccc(COc2ccc(CNCC3CCNCC3)cc2)cc1	Dose-dependent effect	4220	4000	Dose-dependent effect
inactive	0.1	0.6	–	–	–	–	–	CC(C)(N)C(=O)NC1CCN(C(=O)Cn2ccc3ccncc32)CC1	–	–	–	–
inactive	1.1	0.4	–	–	–	–	–	CCn1cc(C(NC(=O)CCCN)c2ccc(F)cc2)c2ccncc21 (stereo not drawn)	–	–	–	–
